The list is not random: actives were taken first. Their share in the collection is about 3.1%.
T cruzi repl = T. cruzi replication inhibition; T. cruzi beta-gal in NIH3T3, luminescence, 90 h; inhibition, % (no concentration beside the values); 300,000 tested, 1.4% active;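 active means mean inhibition across valid replicates above about 55%, limit read from the data; inconclusive means mean below that limit but half or more replicates reach it; inactive means mean below it, under half of replicates reach it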;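 further: signal also drops with host cell toxicity which is not excluded here; higher percent means less beta-gal luminescence so fewer parasites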
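Incubation – ≥90 h infection period, 3 h prior cell attachment · System – NIH/3T3 fibroblasts plus reporter T. cruzi · Doses – compound pinned at 50 nL/well, DMSO · Read-out basis – percent inhibition of parasite-derived β-gal signal · Signal – luminescent β-galactosidase signal after 60 min lysis · Also added – 5000 T. cruzi trypomastigotes/well · Medium – Low-serum DMEM with 2% FBS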
Calb FLC = affects C. albicans growth with fluconazole. C. albicans CaCi-2 + fluconazole, Alamar Blue growth, 48 h. growth inhibition, % (concentration not given with the values). 300,000 tested, 0.57% active. AID 1979;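 active means growth inhibition above about 58% in most replicates, limit read from the data, passing the limit was not always enough; inconclusive means exactly half the replicates above a set limit; inactive means most replicates below a set limit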;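 further: all wells also contain fluconazole at 8 µg/ml as a sub-toxic cotreatment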
CSC inhib = cancer stem cell inhibition | cancer stem cell-like cells viability, luminescence | inhibition, % at 7.5 µM | 300,000 tested, 1.1% active; in the data active means inhibition above about 75%; inconclusive means no clear call, values can overlap the other calls; tested in HMLE shEcad cells
HIF act = HIF pathway transcriptional activation; activation, % at 7.5 µM (by protocol); U2OS HRE-luciferase reporter, luminescence; normalized: DMSO 0%, desferrioxamine 100%; AID 1910; 300,000 tested, 0.32% active;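 active means mean activation of at least 10% of the iron chelator positive control signal, with at least half of replicates also reaching 10%; inconclusive means mean and replicate majority disagree about reaching 10%; inactive means mean and most replicates under 10%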
Beta cell apopt = blocks beta cell apoptosis | INS-1E cytokine-induced death, ATP luminescence, 48 h; percent of positive-control rescue, neutral wells zero | protection from apoptosis, % (concentration not given with the values) | 300,000 tested, 0.8% active | AID 435005;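 active means Every replicate reaches about 75%, or at least half do and their mean reaches it too, limit read from the data; inconclusive means At least half of replicates reach the limit but their mean does not; inactive means Under half of replicates reach the limit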;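 further: higher means more ATP so stronger rescue from cytokine killing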
PolyA inh = blocks polyadenylation in yeast reporter cells; S. cerevisiae SKY197-pL101 polyadenylation reporter, beta-gal luminescence; efflux-impaired pdr1/pdr3 knockout yeast; score 100 = 6 SD above DMSO; activity score, % at 12 µM; 300,000 tested, 0.02% active; AID 1875;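 active means lowest replicate activity score at least 50, where 100 means six control SD above control mean; inconclusive means lowest score under 50 but half or more replicates reach 50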;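 further: yeast exposed to compound for 9 h at 30 °C; higher score means more reporter readthrough which indicates perturbed polyadenylation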
Large screens that a line does not name were inactive.

CCN(CC)CC#CCC(O)(c1ccccc1)C1CCCC1 (stereo unspecified)	T cruzi repl 59
OC(CNCC(c1ccc(Cl)cc1Cl)c1c[nH]c2ccccc12)c1ccccc1 (stereo unspecified)	T cruzi repl 82.1, CSC inhib 103.9
COc1ccc(N(C)S(=O)(=O)c2cccc(C(=O)Nc3nc4ccccc4[nH]3)c2)cc1	none
Cc1nc(SCc2nc3ccc([N+](=O)[O-])cc3[nH]2)c2oc3ccccc3c2n1	none (no result: T cruzi repl, Calb FLC, CSC inhib, HIF act, PolyA inh)
CN(C)c1ccc(CNCC2CCCO2)cc1 (stereo unspecified)	none
OCCN1CCN(c2ncnc3sc(-c4ccccc4)cc23)CC1	T cruzi repl 62.1 (no result: CSC inhib)
CCCOc1ccc(C(=O)N2CCN(c3ccc(N)cc3Cl)CC2)cc1	CSC inhib 76
CCc1ccc(CN2CCCC(CCC(=O)N3CCN(c4ccccn4)CC3)C2)o1 (stereo unspecified)	T cruzi repl 59.2
C=C1C(O)[C@@H]2O[C@]3(CC[C@H](/C=C/C(C)[C@@H]4CC(C)=CC5(O[C@H](C[C@@](C)(O)CO)CCC5O)O4)O3)CC[C@H]2O[C@@H]1C(O)CC(C)[C@H]1OC2(CCCCO2)CCC1C (stereo partly specified)	Beta cell apopt 76 (no result: T cruzi repl, Calb FLC, CSC inhib, HIF act, PolyA inh)
CCOc1ccc(CNCCCSc2ncccn2)cc1	T cruzi repl 55
Cc1cc(N2CCN(S(=O)(=O)c3ccc(Cl)cc3)CC2)c2ccccc2n1	Beta cell apopt 81
CCn1c(SCC(=O)N2CCN(c3ccc(Cl)cc3)CC2)nc2ccccc2c1=O	none
CCCC(=O)NC(c1ccc(OC)c(OC)c1)c1c(O)ccc2ccccc12 (stereo unspecified)	none
Cc1cc(C)nc(NS(=O)(=O)c2ccc(NC(=O)COc3ccccc3)cc2)n1	Calb FLC 79
Cc1cc(SCC(=O)c2ccc(O)c(O)c2)n2nc(C)c(-c3ccccc3)c2n1	Calb FLC inconclusive, CSC inhib 119.0
c1cnc2ccc(C(c3nnnn3C3CCCCC3)N3CCN(C4CCCCC4)CC3)cc2c1 (stereo unspecified)	T cruzi repl 69
CN(C)c1ccc(CNC(=O)CCS(=O)(=O)c2ccc3c(c2)oc(=O)n3C)cc1	HIF act 32.8
CCC(=O)NC(C)c1cc(Cl)c2cccnc2c1O (stereo unspecified)	none (no result: T cruzi repl, Calb FLC, HIF act, PolyA inh)
O=C(CN1C(=O)COc2ccccc21)N(Cc1cccnc1)Cc1cccc(F)c1	T cruzi repl 71
Cc1ccc(-c2c(C(=O)N/N=C/c3cccnc3)nnn2-c2nonc2N)cc1	none
Cc1nc2sc3c(NCc4ccco4)ncnc3c2c2c1COC(C)(C)C2	CSC inhib 85.2
CCOC(=O)Nc1sc2c(c1C(=O)OCC)CCC2	none
COc1ccc(CN(C)c2ncnc3sccc23)c(OC)c1OC	CSC inhib 77.0
Cc1cccc(C)c1NC1=NC(=S)N(c2ccccc2)C12CCOC(C)(C)C2 (stereo unspecified)	none
O=S(=O)(c1cc(F)ccc1F)N1CCN(c2ccccn2)CC1	none
CCC1CCc2sc(C(=O)NCC(c3ccc(OC)cc3)N3CCCC3)cc2C1 (stereo unspecified)	T cruzi repl 66
FC(F)Sc1ccc(N=C2NN=C(c3ccc4c(c3)OCCO4)CS2)cc1	T cruzi repl 69, Beta cell apopt 101
COc1c(OC(C)=O)ccc(/C=C/c2ccc3cccc(OCc4ccccc4)c3n2)c1[N+](=O)[O-]	CSC inhib 87
Oc1cc(Cc2ccccc2)cnc1CN1CCCCC1	none
CN(C)c1ccc(/C=N/N=C(N)N)cc1[N+](=O)[O-]	T cruzi repl 78
O=C(/C=C/c1cn(-c2ccccc2)nc1-c1ccc2c(c1)OCCO2)NCCO	none
CC(=O)c1ccc(N2CCN(c3ccc(S(=O)(=O)NCCN(C)C)cc3[N+](=O)[O-])CC2)cc1	T cruzi repl 59.2
COc1ccc(C=C2C(=O)c3ccccc3C2=O)cc1O	none (no result: Beta cell apopt)
NNc1ncnc2scc(-c3ccc(Cl)cc3)c12	Beta cell apopt 94
C=CCOc1cccc(/C=C2\C(=O)N(Cc3ccc(C)cc3)C(C)=C2C(=O)OC)c1	CSC inhib 85
COc1cc(C(=O)NNC(=S)NCc2ccco2)cc(OC)c1OC	none
COc1cc(OC)c2c(c1)OC(c1ccc(OC)c(OC)c1)C(O)C2=O (stereo unspecified)	none
CCOC(=O)c1sc(NC(=O)c2c(C)nn(Cc3ccccc3)c2C)cc1C	Beta cell apopt 88 (no result: T cruzi repl, Calb FLC, CSC inhib, HIF act, PolyA inh)
Cc1ccc(C)c2nc3sc(C(=O)N4CCCc5ccccc54)c(N)c3cc12	T cruzi repl 65.9
Nc1c(-c2ccccc2)c(CSc2nc3ccccc3[nH]2)nn1-c1ccc(Cl)cc1	T cruzi repl 64.1
C/C(=N\O)c1cc(Cl)cc(Cl)c1O	Calb FLC 77 (no result: T cruzi repl, HIF act)
COC(CNC(=O)CCc1c(C)nc2c(c(C)nn2-c2ccc(C)cc2)c1C)OC	none
COc1ccc(OC)c(NC(=O)Nc2cc(NC(=O)Nc3cc(OC)ccc3OC)c(C)nc2C)c1	none (no result: HIF act)
Nc1c(C(O)(C(F)(F)F)C(F)(F)F)cc(C(O)(C(F)(F)F)C(F)(F)F)c2ccccc12	CSC inhib 124
COCCN1CCN(C(=O)C2CCC(=O)N(CCc3cccc(F)c3)C2)CC1 (stereo unspecified)	none
O=C(NCc1ccccc1)c1ccccc1NC(=O)C1CCCCC1	none
COc1ccc(NC(=O)C2CCN(S(=O)(=O)c3ccc4c(c3)CC(C)N4C(C)=O)CC2)cc1OC (stereo unspecified)	HIF act 678
CCOC(=O)CN1CCC(c2cc(-c3ccc(Cl)cc3)n[nH]2)CC1	none
O=C1NC(Cc2ccc(O)cc2)c2nc3ccccc3c(=O)n2-c2cc(Cl)ccc21 (stereo unspecified)	none (no result: T cruzi repl, Calb FLC, HIF act, PolyA inh)
Nc1cc(OC(=O)c2ccc(F)cc2)nn1S(=O)(=O)c1ccccc1	none
CCOc1ccc(NS(=O)(=O)c2ccc(C(=O)N3CCCC(C)C3)cc2)cc1 (stereo unspecified)	none (no result: Beta cell apopt)
CCNC(=O)n1cc(-n2cncn2)c(-c2ccc(Cl)cc2)n1	none
COc1cc(C(=O)Cc2nc3ccccc3n2C)cc(OC)c1OC	none
CC(C)c1ccc(NC2CCCN(C(=O)c3cccs3)C2)cc1 (stereo unspecified)	none
COc1cc(CNc2ccc(O)cc2)cc(Br)c1OCc1ccccc1F	none
COc1ccc(C(=O)NCC(c2cccnc2)N2CCN(c3ccc(F)cc3)CC2)cc1OC (stereo unspecified)	none (no result: T cruzi repl, Calb FLC, HIF act, PolyA inh)
CNc1ncnc(Sc2ccc(Cl)cc2)c1[N+](=O)[O-]	T cruzi repl 65.7
CCOC(=O)c1sc(NC(=O)c2ccc(S(=O)(=O)N(C)C)cc2)cc1C	T cruzi repl 65
Cc1cccc(N2C(=O)CSC23CCCCC3)c1	none
CCC(=O)Nc1cccc(-c2cn3ccccc3n2)c1	none
Cc1ccc(OCC(=O)NNC(=S)NC(=O)C2CCCCC2)c(C)c1	none
COc1cccc(COc2cc3ccccc3nc2C)c1	Calb FLC 100, Beta cell apopt 98
